Laboratory results reported in ChEMBL document CHEMBL4020768 (Bioorg Med Chem Lett, 2017).

Experiments:
[1] = Selectivity ratio of Ki for recombinant rat sigma 2 receptor to Ki for recombinant human sigma 1 receptor
[2] = target: T1, Sigma intracellular receptor 2 (Rattus norvegicus, UniProt Q5U3Y7); test: Displacement of (+)-[3H]-ditolylguanidine from recombinant rat sigma 2 receptor expressed in rat PC12 cell membranes after 90 mins in presence of sigma 1 receptor blocker (+)-SKF-10047 by scintillation counting method
T1 sequence (Q5U3Y7 whole entry): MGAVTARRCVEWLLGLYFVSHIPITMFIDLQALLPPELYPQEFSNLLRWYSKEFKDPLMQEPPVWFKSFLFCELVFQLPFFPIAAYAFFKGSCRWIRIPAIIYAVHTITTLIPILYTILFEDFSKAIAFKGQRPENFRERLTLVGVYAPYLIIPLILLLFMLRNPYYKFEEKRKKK
Procedure, shortened: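 PC-12 cell membranes (12-30 µg protein per reaction) in 50 mM Tris pH 8.0 with 30 nM [³H]DTG plus 1.8 µM (+)-SKF-10,047 to block σ1 sites; competitor at graded concentrations; 90 min at 37 °C; filtration through 0.3% PEI-soaked glass fiber filters; scintillation counting; two or three independent experiments in triplicate.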

[3] = target: Sigma non-opioid intracellular receptor 1 (Homo sapiens, UniProt Q99720); test: Displacement of (+)-[3H]-pentazocine from recombinant human sigma 1 receptor expressed in baculovirus infected Sf9 insect cell membranes after 90 mins by scintillation counting method
Procedure, shortened: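 Human σ1 cloned in pFastBac, baculovirus-expressed in Sf9 cells (infected at 4 x 10⁶ cells/mL, 27 °C, harvested 48 h); washed membranes, 2.5 µg protein per reaction in 50 mM Tris pH 8.0 with 10 nM [³H](+)-pentazocine and 8 competitor concentrations 10 pM–100 µM; 90 min at 37 °C; filtration on PEI-soaked glass fiber filters; scintillation counting; two or three independent experiments in triplicate.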

Chain of Sigma non-opioid intracellular receptor 1 (Q99720 whole entry): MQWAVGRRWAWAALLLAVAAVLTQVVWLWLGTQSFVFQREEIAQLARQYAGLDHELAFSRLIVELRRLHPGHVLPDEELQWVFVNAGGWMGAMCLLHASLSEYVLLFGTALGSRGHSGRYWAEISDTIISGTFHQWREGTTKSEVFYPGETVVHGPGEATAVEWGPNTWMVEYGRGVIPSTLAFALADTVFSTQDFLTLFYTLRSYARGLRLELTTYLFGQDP

SMILES | Ratio Ki [1] | Ki [2] | Ki [3]
C[C@@H]1CN(CCCc2ccc(C(C)(C)C)cc2)C[C@@H](C)O1 (relative stereo) | 29 | 66.1 nM | 2.3 nM
CC(C)(C)c1ccc(CCCN2CCCCC2)cc1 | 21 | 31.5 nM | 1.5 nM
CC(Cc1ccc(C(C)(C)C)cc1)CN1C[C@@H](C)O[C@@H](C)C1 (some centres undefined) [FENPROPIMORPH] |  | 854 nM | 
CC1CCN(CCCc2ccc(C(C)(C)C)cc2)CC1 | 3 | 13.8 nM | 5.4 nM
c1ccc(CCCN2CCOCC2)cc1 | 3 | 2020 nM | 706 nM
CC(C)(C)c1ccc(CCCN2CCOCC2)cc1 | 360 | 930 nM | 2.6 nM
CC1CN(CCCc2ccc(C(C)(C)C)cc2)CC(C)O1 (mixture of isomers) | 9 | 77.9 nM | 8.4 nM
